AHR act: AHR activators, primary screen, cell-based, luminescence, luciferase reporter, human; AHR-responsive luciferase reporter cells; activation, % at 5 µM; 2.5% of 320,000 active; in the data active = activation above about 47%;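 note: 0% = vehicle wells and 100% = reference agonist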
Target sequence (P35869 whole entry, looked up): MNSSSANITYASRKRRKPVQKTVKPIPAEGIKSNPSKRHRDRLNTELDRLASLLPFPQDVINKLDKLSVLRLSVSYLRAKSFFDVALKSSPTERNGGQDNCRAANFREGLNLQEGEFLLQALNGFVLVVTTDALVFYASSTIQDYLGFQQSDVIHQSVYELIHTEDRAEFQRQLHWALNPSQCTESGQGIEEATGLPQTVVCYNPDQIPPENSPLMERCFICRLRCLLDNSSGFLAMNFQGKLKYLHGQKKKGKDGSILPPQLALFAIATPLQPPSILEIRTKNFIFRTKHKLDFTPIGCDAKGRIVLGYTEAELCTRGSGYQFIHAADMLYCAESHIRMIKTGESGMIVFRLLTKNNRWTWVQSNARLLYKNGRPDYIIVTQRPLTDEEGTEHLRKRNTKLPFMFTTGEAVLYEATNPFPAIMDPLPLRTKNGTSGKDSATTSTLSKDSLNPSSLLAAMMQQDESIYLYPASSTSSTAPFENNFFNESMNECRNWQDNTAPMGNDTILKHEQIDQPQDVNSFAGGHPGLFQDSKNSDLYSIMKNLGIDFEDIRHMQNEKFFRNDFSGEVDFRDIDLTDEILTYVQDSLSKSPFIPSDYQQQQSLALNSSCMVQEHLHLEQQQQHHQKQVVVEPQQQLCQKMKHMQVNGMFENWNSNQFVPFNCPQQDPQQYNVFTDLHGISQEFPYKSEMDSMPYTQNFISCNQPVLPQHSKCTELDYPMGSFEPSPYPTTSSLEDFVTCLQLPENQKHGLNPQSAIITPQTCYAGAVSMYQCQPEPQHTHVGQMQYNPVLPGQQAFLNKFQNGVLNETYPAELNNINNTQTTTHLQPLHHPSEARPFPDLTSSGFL
H9c2 TAG inh: inhibitors of triacylglycerol accumulation, primary screen, cell-based, uHTS, fluorescence, H9c2. H9c2 cells, Nile Red lipid (TAG) fluorescence; cells loaded with 200 µM oleic acid. inhibition, % at 12.5 µM. 0.66% of 230,000 active;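 active = pattern-corrected inhibition of lipid staining of at least 50% with the nuclear-stain viability signal not falling by more than 50%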;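 note: 0% = DMSO wells and 100% = triacsin C control wells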
Efflux pump mplx: inhibitors of Candida efflux pumps in yeast, primary screen, S. cerevisiae, Nile Red, multiplex; S. cerevisiae Candida pump triplex; inhibition, % at 10 µM; 0.44% of 330,000 active;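 active = plate passing quality check with inhibition over a set limit, or well fluorescence over plate mean plus 4 SD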;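 note: Nile Red retained in pooled yeast measured as flow cytometry median fluorescence; 0% = buffer negative control and 100% = Enniatin B positive control; higher means more Nile Red kept so more efflux inhibition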
SMARCA2 activ: SMARCA2 (BRM) function activators, primary screen, cell-based, luminescence, high throughput | MG213 cells, MMTV-luciferase reporter, dexamethasone, overnight | activation, % at 9.1 µM | 1% of 370,000 active; in the data active = activation above about 7.8%;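 note: 0% = vehicle wells and 100% = reference activator wells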
Tb MetRS inh: T. brucei MetRS inhibitors, primary screen, biochemical, luminescence; inhibition, % at 11.9 µM; 0.4% of 360,000 active; methionyl-tRNA synthetase (Trypanosoma brucei brucei); purified T. brucei MetRS, ATP depletion, Kinase-Glo luminescence;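 active = inhibition above a per-plate cutoff of the control wells' mean inhibition plus 3 SD, cut at about 5.5% in these data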;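 note: 0% = DMSO wells median and 100% = median of wells with control inhibitor compound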
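Material – parasite MetRS enzyme · Medium – HEPES-MgCl2-KCl buffer plus DTT, spermine, BSA, pyrophosphatase · Reagent – ATP, methionine and E. coli bulk tRNA substrates · Times – 15 min enzyme-compound preincubation, 2 h reaction, 10 min detection, 25 °C · Measured by – luminescence of leftover ATP · Evaluation – percent inhibition relative to median high and low control wells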
Numbers without * were called inactive; . = no result shown. Hits are enriched below; roughly 4.1% of the tested compounds scored in any of these assays.

SMILES | AHR act | H9c2 TAG inh | Efflux pump mplx | SMARCA2 activ | Tb MetRS inh
Cc1cc(C)cc(NC(=S)/N=C(\N)Nc2nc(C)c3ccccc3n2)c1 | 20.6 | . | -0.3 | -1.7 | 0.6
CC(=O)C1=C(C)NC(SCC(=O)c2ccc(F)cc2)=C(C#N)C1c1ccco1 (centres undefined) | 64.1* | . | 0.0 | 1.3 | -0.1
c1ccc(-c2nn3c(-c4ccccc4)nnc3o2)cc1 | . | 10.1 | . | -0.3 | -0.3
C=CCN1[C@@H](C)[C@H](c2ccccc2)Oc2cccc(NCC(C)C)c2S1(=O)=O | . | . | . | -4.5 | .
COC(=O)C1CN(Cc2cn(Cc3ccccc3)nn2)CCS(=O)(=O)N1Cc1ccccc1 (centres undefined) | . | . | . | -1.1 | .
COCCNC(=O)CCC(=O)NNc1nc2ccccc2c2nc(-c3ccccc3)nn12 | 60.5* | 12.0 | 0.0 | 0.5 | -0.5
c1ccc2c(c1)ccc1nnc(SCc3ccc4c(c3)OCO4)n12 | 65.4* | -47.5 | -0.1 | 1.8 | -0.5
CCOC(=O)c1ccc(NC(=O)CCOc2ccccc2)cc1 | -8.2 | 8.1 | -0.1 | 2.7 | -0.9
Cn1ncc([N+](=O)[O-])c1C(=O)Nc1ccc(Cl)cc1 | 72.2* | . | -0.1 | -3.9 | -1.5
c1ccc2c(c1)CC/C2=N/Nc1nc2ccccc2[nH]1 | 48.2* | 26.5 | 0.0 | 5.6 | 2.0
O=C(O)CC/C(=N\Nc1ccc(Cl)cc1)c1cccs1 | 61.2* | . | 0.1 | 0.4 | -1.2
CCOC(=O)CC[C@H]1CC[C@]2(CCCN(C(=O)C(C)(C)C)C2)O1 | . | . | . | -0.3 | .
O=C1/C(=C\Nc2ccc(OC(F)(F)F)cc2)CCN1c1ncccn1 | 5.8 | -2.4 | -0.1 | 1.4 | -0.7
Cc1ccc(O)c(N=Nc2ccc(S(=O)(=O)N3CCOCC3)cc2)c1 | 1.9 | 14.9 | 0.1 | 0.2 | -0.7
CCOC(=O)c1cc(-c2csc(N/N=C/c3ccccc3Cl)n2)on1 | 49.9* | 9.5 | 0.0 | -0.6 | -0.8
CCC(=O)N[C@H]1C[C@@H]2O[C@@H](CO)CC[C@@H]2O[C@@H]1CCc1ccc(-c2cccc(OC)c2)cc1 | . | . | . | -1.4 | .
CC1O[C@@H](OC2C(COC3OC(CO)C(O)[C@H](O)C3O)OC(OC3CC[C@]4(C)C(CC[C@@]5(C)[C@@H]4CC=C4[C@@H]6CC(C)(C)CC[C@]6(CO)C(O)C[C@]45C)C3(C)C)C(O)C2O)C(O)C(O)C1O (some centres undefined) | 0.7 | 8.4 | 0.5 | -0.4 | -0.1
Cc1ccc(NC(=O)c2ccc3c(c2)OCO3)cc1Cl | 13.4 | . | 0.1 | 5.5 | -0.2
CC(C)C[C@H]1COc2cc(Br)ccc2S(=O)(=O)N1Cc1cn(Cc2ccc(Br)cc2)nn1 | . | . | . | 3.5 | .
O=C(NC1CCCCC1)c1ccc([N+](=O)[O-])o1 | 0.6 | . | 0.7 | . | 0.3
CCOC(=O)[C@@]12CCCC=C1N(CCc1ccc(Cl)cc1)C(=O)[C@H]2CC(=O)NCCc1ccccc1OC | . | . | . | -2.3 | .
C=CCSc1nnc(-c2cc3c(s2)-c2ccccc2CC3)o1 | 66.1* | 3.9 | -0.1 | 4.5 | 0.3
Cc1cccc(NC(=S)/N=C(\N)Nc2nc(C)c3ccccc3n2)c1 | 69.2* | . | 0.2 | 0.3 | 0.3
COc1ccc(NC(=O)C/C(C)=N/NC(=O)C(=O)NC(C)C)c(OC)c1 | 2.8 | -4.3 | 0.0 | 7.9* | 0.2
N#CC1=C(N2CCOCC2)/C(=C\c2ccccc2)CC1 | 49.2* | -10.4 | -0.1 | -3.0 | 0.1
SMILES | AHR act | H9c2 TAG inh | Efflux pump mplx | SMARCA2 activ | Tb MetRS inh
O/C=c1\ccc2cccc3nc(C(F)(F)F)nc1c23 | 0.6 | . | 3.0* | -3.5 | -0.9
C#CCOCCOCCOCCNc1nc(N2CCN(C(=O)CCCCCCCCCCNC(=O)[C@H]([C@@H](C)CC)n3cc(CCCCN=C(N)N)nn3)CC2)nc(N2CCN(C(=O)CCCCCCCCCCNC(=O)[C@H](CCCN=C(N)N)n3cc(C[C@@H](C)CC)nn3)CC2)n1 | 2.0 | . | 6.2* | . | .
COC(=O)[C@]1(C)N[C@H](c2ccc(-c3ccc(OC)cc3)cc2)[C@@H]2C(=O)N(C)C(=O)[C@@H]21 | -3.3 | -2.6 | -0.3 | -1.3 | -0.6
Fc1ccc(NC(=S)Nc2cccc3ccccc23)cc1F | 73.7* | 8.5 | 0.1 | 1.6 | -0.3
O=C(C1CCCN1S(=O)(=O)c1ccc(F)cc1)N1CCc2ccccc2C1 (centres undefined) | . | . | . | -5.0 | .
Cc1cccc(OCc2nnc(SCC(=O)NCC3CCCO3)n2C)c1 (centres undefined) | -1.7 | . | 0.1 | -3.5 | -0.3
Nc1nnc(-c2cc3ccccc3oc2=O)s1 | 20.2 | -0.6 | 0.0 | 7.9* | -0.7
CCOc1ccc(N(CC(=O)Nc2ccccc2C)S(=O)(=O)c2c(C)noc2C)cc1 | 2.1 | 70.5* | -0.2 | -2.7 | -0.5
CCN=C1NC(c2ccc(F)cc2)C(C(=O)OC)=C(C)N1Cc1ccccc1C(F)(F)F (centres undefined) | . | . | . | -1.6 | .
CCc1nc(SCCO)c2oc3ccccc3c2n1 | 10.8 | . | 0.1 | 2.2 | -1.6
CC(CCN1CCC(C(O)(c2ccccc2)c2ccccc2)CC1)Oc1ccc(C#N)cc1F (centres undefined) | . | . | . | 0.6 | .
Cc1[nH]nc2c1C(c1ccc(Br)cc1)N(c1ccccc1)C2=O (centres undefined) | . | . | . | -0.8 | .
CCNC(=S)Nc1cc(OC)c(NC(=O)c2ccco2)cc1OC | 0.1 | -18.1 | 0.1 | 1.2 | -0.8
Oc1ccc2ccccc2c1N=Nc1ccccc1F | 50.1* | 35.7 | -0.1 | -0.8 | -0.4
COc1ccc(Nc2cc(C(=O)N3CCc4ccccc4C3)c3ccccc3n2)c(OC)c1 | 55.4* | . | 0.2 | -0.3 | 0.7
Cc1cc(C)n(-c2nc3ccccc3c(=O)n2OCc2ccc(Cl)cc2)n1 | 49.4* | . | 0.0 | -0.8 | -0.7
CCOC(=O)C1CCCN(S(=O)(=O)c2cc3c(cc2Br)CCN3C(=O)CC)C1 (centres undefined) | . | . | . | -2.1 | .
COC(=O)[C@]12C[C@H](CC(=O)NCc3cccc(C(F)(F)F)c3)C(=O)N(CCC3=CCCCC3)C1=C[C@H](C(C)C)O[C@@H]2C1CC1 | . | . | . | -0.6 | .
CC(C)(C)NC(=O)C(=O)N/N=C/c1cccs1 | 10.4 | -13.4 | -0.1 | 1.7 | -0.7
CCOc1ccc2[nH]c3c(N4CCC5(CC4)OCCO5)ncnc3c2c1 | 71.2* | . | 0.0 | -2.8 | .
O=C(Cn1c(SCC(=O)NC2CCCC2)nnc1-c1ccncc1)Nc1ccc2c(c1)OCO2 | 66.2* | -20.2 | 0.0 | 0.7 | 0.0
COC(=O)C1CN(C2CCCC2)CCS(=O)(=O)N1Cc1cn(Cc2ccc(OC)cc2)nn1 (centres undefined) | . | . | . | -1.5 | .
C/C(=N\Nc1nc2ccccc2s1)c1cccs1 | 58.0* | . | -0.1 | 3.0 | -0.4
Cn1cccc1C(=O)N1CCN(S(=O)(=O)c2cccc3ccccc23)CC1 | . | . | . | 4.7 | .
CCCCNS(=O)(=O)CC1NCc2ccccc21 (centres undefined) | . | . | . | -0.1 | .
SMILES | AHR act | H9c2 TAG inh | Efflux pump mplx | SMARCA2 activ | Tb MetRS inh
COc1ccc(/C=C/C(=O)NC(=S)Nc2ccc(S(=O)(=O)Nc3cc(OC)ncn3)cc2)cc1 | . | . | . | 2.1 | -0.1
O=S1(=O)C=CCN1Cc1cn(Cc2cccc(C(F)(F)F)c2)nn1 | . | . | . | 1.2 | .
COc1cc(-c2noc(-c3ccccc3C(=O)NCc3ccco3)n2)cc(OC)c1OC | 2.6 | -7.3 | 0.0 | -0.6 | 0.6
COc1cc2c(cc1OC)-c1cc(Nc3ccc(N(C)C)cc3)nc(=O)n1CC2 | 10.4 | -13.5 | 0.1 | 7.8* | 0.4
FC(F)(F)c1ccc(C2NCCc3sccc32)cc1 (centres undefined) | 64.8* | . | -0.1 | 2.6 | -0.1
CCOc1cc(C(=O)NCCCn2ccnc2)cc(OCC)c1OCC | 49.8* | . | -0.3 | 0.4 | 0.7
Cc1c(Cl)cccc1NC(=O)CNC(=O)c1cn(-c2ccccc2)nc1-c1cccnc1 | 3.7 | -5.5 | -0.1 | -2.5 | 30.7*
S=c1[nH]nc(-c2ccc(Cl)cc2Cl)n1Cc1ccccc1 | 1.1 | . | -0.1 | -4.6 | 0.0
CCOC(=O)[C@]12CCCC3=C1N(CCC3)C(=O)[C@@H](CC(=O)NCCCCc1ccccc1)C2 | . | . | . | -4.9 | .
